Test results taken from ChEMBL document CHEMBL1125249, “Structure-affinity relationships of 12-sulfonyl derivatives of 5,8,8a,9,10,11,12,12a,13,13a-decahydro-6H-isoquino[2,1-g][1 ,6] naphthyridines at alpha-adrenoceptors” (J Med Chem, 1991).

Columns and labels:
[1] = molecular target: T1, Adrenergic receptor alpha-1 (Rattus norvegicus, UniProt P15823+P23944+P43140); experiment: Binding affinity to alpha-1 adrenergic receptor determined by measurement of [3H]prazosin displacement from rat cortical membrane
T1 sequence (P15823 whole entry): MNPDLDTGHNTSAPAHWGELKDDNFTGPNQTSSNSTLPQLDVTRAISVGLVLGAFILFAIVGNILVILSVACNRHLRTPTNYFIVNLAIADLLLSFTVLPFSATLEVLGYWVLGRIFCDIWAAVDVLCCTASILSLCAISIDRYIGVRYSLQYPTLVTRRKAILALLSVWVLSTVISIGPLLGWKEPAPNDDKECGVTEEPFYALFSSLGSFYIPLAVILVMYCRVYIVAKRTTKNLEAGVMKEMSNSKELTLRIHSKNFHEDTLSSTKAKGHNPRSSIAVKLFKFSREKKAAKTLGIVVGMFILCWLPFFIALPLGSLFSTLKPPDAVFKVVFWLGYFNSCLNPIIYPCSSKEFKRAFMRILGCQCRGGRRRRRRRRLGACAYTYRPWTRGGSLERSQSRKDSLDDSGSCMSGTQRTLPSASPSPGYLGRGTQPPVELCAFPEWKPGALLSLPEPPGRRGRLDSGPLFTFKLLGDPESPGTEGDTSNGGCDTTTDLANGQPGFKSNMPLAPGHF
T1 sequence (P23944 whole entry): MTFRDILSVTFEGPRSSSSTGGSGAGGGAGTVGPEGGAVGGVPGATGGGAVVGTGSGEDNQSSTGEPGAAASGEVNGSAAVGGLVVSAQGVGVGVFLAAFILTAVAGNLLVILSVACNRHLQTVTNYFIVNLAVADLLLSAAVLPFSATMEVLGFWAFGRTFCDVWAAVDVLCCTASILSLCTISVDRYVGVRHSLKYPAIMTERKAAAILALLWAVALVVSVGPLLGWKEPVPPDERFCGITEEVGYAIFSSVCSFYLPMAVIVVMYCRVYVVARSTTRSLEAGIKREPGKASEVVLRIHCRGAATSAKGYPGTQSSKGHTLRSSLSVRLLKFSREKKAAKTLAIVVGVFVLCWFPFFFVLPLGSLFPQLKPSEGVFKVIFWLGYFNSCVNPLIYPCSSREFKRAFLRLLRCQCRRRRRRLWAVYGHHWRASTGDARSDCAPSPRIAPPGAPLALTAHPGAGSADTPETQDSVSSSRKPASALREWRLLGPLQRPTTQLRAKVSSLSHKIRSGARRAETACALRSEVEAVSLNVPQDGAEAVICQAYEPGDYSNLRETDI
T1 sequence (P43140 whole entry): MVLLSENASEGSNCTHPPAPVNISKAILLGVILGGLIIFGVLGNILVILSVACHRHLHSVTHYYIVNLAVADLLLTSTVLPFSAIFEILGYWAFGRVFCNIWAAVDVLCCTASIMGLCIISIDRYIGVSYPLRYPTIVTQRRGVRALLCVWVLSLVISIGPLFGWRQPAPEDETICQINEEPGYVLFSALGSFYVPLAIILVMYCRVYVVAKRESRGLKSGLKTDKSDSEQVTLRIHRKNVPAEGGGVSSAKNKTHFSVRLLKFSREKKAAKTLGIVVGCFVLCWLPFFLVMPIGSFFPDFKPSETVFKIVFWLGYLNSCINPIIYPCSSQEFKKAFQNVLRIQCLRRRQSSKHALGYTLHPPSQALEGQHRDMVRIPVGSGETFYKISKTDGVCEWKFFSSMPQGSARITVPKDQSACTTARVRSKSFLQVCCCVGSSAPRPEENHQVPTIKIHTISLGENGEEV
Outline: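 Male Sprague-Dawley rat (150-200 g) cerebral cortex membranes, washed in 50 mM Tris-HCl/0.5 mM EDTA pH 7.4. 250 µg membrane protein incubated with 0.5 nM [3H]prazosin for 30 min at 25 °C in a 0.5 mL volume. Nonspecific binding defined by 10 µM phentolamine. IC50 estimated graphically; Ki calculated by Cheng-Prusoff.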

[2] = molecular target: T2, Adrenergic receptor alpha-2 (Rattus norvegicus, UniProt P22086+P19328+P22909); experiment: Binding affinity to alpha-2 adrenergic receptor determined by measurement of [3H]yohimbine displacement from rat cortical membrane
T2 sequence (P22086 whole entry): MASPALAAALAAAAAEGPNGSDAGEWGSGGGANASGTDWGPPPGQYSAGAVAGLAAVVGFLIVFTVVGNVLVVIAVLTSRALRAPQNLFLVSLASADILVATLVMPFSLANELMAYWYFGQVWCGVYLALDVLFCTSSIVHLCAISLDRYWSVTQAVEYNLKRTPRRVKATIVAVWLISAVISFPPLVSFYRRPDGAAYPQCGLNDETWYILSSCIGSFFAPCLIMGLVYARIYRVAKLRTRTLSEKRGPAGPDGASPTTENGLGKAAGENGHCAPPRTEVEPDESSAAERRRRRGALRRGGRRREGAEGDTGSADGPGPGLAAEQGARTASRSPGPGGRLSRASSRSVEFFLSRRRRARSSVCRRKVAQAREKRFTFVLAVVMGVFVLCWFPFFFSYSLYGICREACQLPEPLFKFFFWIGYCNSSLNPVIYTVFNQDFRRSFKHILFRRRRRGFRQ
T2 sequence (P19328 whole entry): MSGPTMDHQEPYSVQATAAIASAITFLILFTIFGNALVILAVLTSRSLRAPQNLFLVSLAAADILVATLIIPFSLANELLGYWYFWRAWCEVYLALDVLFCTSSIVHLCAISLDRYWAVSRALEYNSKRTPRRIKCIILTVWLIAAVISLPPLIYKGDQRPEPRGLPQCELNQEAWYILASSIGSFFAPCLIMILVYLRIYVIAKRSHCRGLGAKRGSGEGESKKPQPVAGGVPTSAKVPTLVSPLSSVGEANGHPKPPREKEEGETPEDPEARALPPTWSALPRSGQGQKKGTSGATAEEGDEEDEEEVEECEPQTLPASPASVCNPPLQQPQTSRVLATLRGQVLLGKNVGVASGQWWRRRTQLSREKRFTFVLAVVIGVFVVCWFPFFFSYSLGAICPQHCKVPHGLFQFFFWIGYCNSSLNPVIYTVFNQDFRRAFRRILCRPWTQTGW
T2 sequence (P22909 whole entry): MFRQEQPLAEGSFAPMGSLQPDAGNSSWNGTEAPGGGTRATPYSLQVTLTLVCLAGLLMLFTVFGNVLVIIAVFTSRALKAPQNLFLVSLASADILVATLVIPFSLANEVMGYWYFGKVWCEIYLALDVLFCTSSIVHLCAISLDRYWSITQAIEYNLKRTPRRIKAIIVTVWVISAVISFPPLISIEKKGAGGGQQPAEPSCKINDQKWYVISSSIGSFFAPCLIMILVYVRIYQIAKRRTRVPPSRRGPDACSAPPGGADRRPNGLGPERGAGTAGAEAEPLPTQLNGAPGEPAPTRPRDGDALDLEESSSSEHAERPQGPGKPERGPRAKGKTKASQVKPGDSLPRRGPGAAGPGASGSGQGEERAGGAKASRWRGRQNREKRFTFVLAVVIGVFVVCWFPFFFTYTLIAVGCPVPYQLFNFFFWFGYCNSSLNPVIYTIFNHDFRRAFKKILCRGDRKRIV

| Log Ki [1] | Log Ki [2] | SMILES |
| --- | --- | --- |
| -5.38 | -8.69 | O=S(=O)(c1ccc(F)cc1)N1CCC[C@@H]2CN3CCc4ccccc4[C@@H]3C[C@@H]21 |
| -5.33 | -8.66 | Nc1ccc(S(=O)(=O)N2CCC[C@@H]3CN4CCc5ccccc5[C@@H]4C[C@@H]32)cc1 |
| -4.8 | -7.78 | CS(=O)(=O)N1CCC[C@@H]2CN3CCc4c([nH]c5ccccc45)[C@@H]3C[C@@H]21 |
| -5.2 | -6.4 | CS(=O)(=O)N1CC[C@H]2C[C@H]3c4ccccc4CCN3C[C@H]2C1 |
| -6.03 | -8.74 | CN(C)S(=O)(=O)N1CCC[C@@H]2CN3CCc4ccccc4[C@@H]3C[C@@H]21 |
| -5.76 | -5.82 | CCCCS(=O)(=O)N1CCC[C@H]2CN3CCc4ccccc4[C@@H]3C[C@H]21 |
| -5.26 | -7.78 | COc1ccc2c(c1)CCN1C[C@H]3CCCN(S(=O)(=O)NC(C)(C)C)[C@H]3C[C@@H]21 |
| -5.21 | -8.04 | CS(=O)(=O)N1CCC[C@@H]2CN3CCc4ccc(F)cc4[C@@H]3C[C@@H]21 |
| -5.55 | -6.13 | CN1C[C@@H]2CCCN(S(C)(=O)=O)[C@@H]2C[C@H]1c1ccc2c(c1)OCO2 |
| -4.82 | -5.38 | CN1C[C@H]2CCCN(S(C)(=O)=O)[C@H]2C[C@H]1c1ccc2c(c1)OCO2 |
| -5.15 | -6.26 | CS(=O)(=O)N1CCC[C@H]2CN3CCc4c([nH]c5ccccc45)[C@@H]3C[C@H]21 |
| -5.19 | -8.3 | O=S(=O)(c1ccc(Cl)cc1)N1CCC[C@@H]2CN3CCc4ccccc4[C@@H]3C[C@@H]21 |
| -5.65 | -7.25 | CS(=O)(=O)N1CCC[C@H]2CN3CCc4ccccc4[C@@H]3C[C@@H]21 |
| -5.3 | -7.42 | CCCCS(=O)(=O)N1CCC[C@H]2CN3CCc4ccccc4[C@@H]3C[C@@H]21 |
| -5.58 | -5.96 | CS(=O)(=O)N1CCC[C@H]2CN3CCc4ccccc4[C@@H]3C[C@H]21 |
| -5.7 | -8.04 | CC(C)CS(=O)(=O)N(C)[C@@H]1CCN2CCc3ccccc3[C@@H]2C1 |
| -4.92 | -8.43 | COc1ccc2c(c1)CCN1C[C@H]3CCCN(S(N)(=O)=O)[C@H]3C[C@@H]21 |

| Log Ki [1] | Log Ki [2] | SMILES |
| --- | --- | --- |
| -5.01 | -8.83 | COc1ccc2c(c1)CCN1C[C@H]3CCCN(S(=O)(=O)c4cccs4)[C@@H]3C[C@@H]21 |
| -4.42 | -7.94 | COc1ccc2c(c1OC)CCN1C[C@H]3CCCN(S(C)(=O)=O)[C@H]3C[C@@H]21 |
| -5.48 | -8.65 | COc1cccc2c1[C@@H]1C[C@H]3[C@H](CCCN3S(C)(=O)=O)CN1CC2 |
| -4.46 | -8.1 | COc1cc2c(cc1OC)[C@@H]1C[C@H]3[C@H](CCCN3S(=O)(=O)CC(C)C)CN1CC2 |
| -5.27 | -8.2 | CS(=O)(=O)N1CCC[C@@H]2CN3CCc4cc(O)ccc4[C@@H]3C[C@@H]21 |
| -5.33 | -8.82 | C=CS(=O)(=O)N1CCC[C@@H]2CN3CCc4cc(OC)ccc4[C@@H]3C[C@@H]21 |
| -5.13 | -8.82 | COc1ccc2c(c1)CCN1C[C@H]3CCCN(S(=O)(=O)Cc4ccccc4)[C@@H]3C[C@@H]21 |
| -5.25 | -8.66 | COc1ccc2c(c1)CCN1C[C@H]3CCCN(S(=O)(=O)N(C)C)[C@H]3C[C@@H]21 |
| -5.25 | -8.3 | COc1cc2c(cc1Br)[C@@H]1C[C@@H]3[C@H](CCCN3S(C)(=O)=O)CN1CC2 |
| -5.35 | -8.3 | COc1ccc2c(c1Br)CCN1C[C@H]3CCCN(S(C)(=O)=O)[C@@H]3C[C@@H]21 |
| -4.85 | -6.88 | COc1ccc2c(c1)CCN1C[C@@H]3CCCN(S(C)(=O)=O)[C@@H]3C[C@@H]21 |
| -5.63 | -7.37 | COc1ccc(OC)c2c1CCN1C[C@H]3CCCN(S(C)(=O)=O)[C@H]3C[C@@H]21 |
| -5.51 | -6.12 | CS(=O)(=O)N1CCC[C@@H]2CN(CCc3ccccc3)CC[C@@H]21 |
| -4.93 | -7.08 | COc1cc2c(cc1OC)[C@@H]1C[C@H]3[C@H](CCCN3S(C)(=O)=O)CN1C(C)C2 (stereo partly drawn) |
| -4.89 | -9.15 | Cc1ccc2c(c1)CCN1C[C@H]3CCCN(S(C)(=O)=O)[C@H]3C[C@@H]21 |
| -5.32 | -9.19 | CS(=O)(=O)N1CCC[C@@H]2CN3CCc4cc5c(cc4[C@@H]3C[C@H]21)OCO5 |
| -5.8 | -7.54 | CS(=O)(=O)N1CC[C@@H]2CN3CCc4ccccc4[C@@H]3C[C@@H]2C1 |
